In brackets after ≈: the same amount, converted by molar mass. Bounds are passed on as bounds.

One experiment deals with Mucor hiemalis. The experiment can be described thus: Antimicrobial activity against Mucor hiemalis after 24 to 48 hrs by serial dilution technique. Type of experiment: functional. In short, it runs like this:
(§1)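 MIC by twofold (1:1) serial dilution in 96-well plates. Medium was MYC (1.0% glucose, 1.0% phytone peptone, 50 mM HEPES, pH 7.0), used for yeasts and fungi.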

For the next experiment, the system named is Pseudomonas aeruginosa. The experiment can be described thus: Antimicrobial activity against Pseudomonas aeruginosa after 24 to 48 hrs by serial dilution technique. Format: functional.
For a further experiment, the system named is Wickerhamomyces anomalus. The experiment is described as follows: Antimicrobial activity against Pichia anamola after 24 to 48 hrs by serial dilution technique. Format: functional. In short, it runs like this: as §1
The test system of another experiment is Micrococcus luteus. The experiment can be described thus: Antimicrobial activity against Micrococcus luteus after 24 to 48 hrs by serial dilution technique. Type of experiment: functional.
For another experiment, the system named is HUVEC. The experiment can be described thus: Cytotoxicity against human HUVEC cells after 5 days by MTT assay. Type of experiment: cell-based. To be noted: 120 h.
Experiment [1] concerns Schizosaccharomyces pombe. The experiment can be described thus: Antimicrobial activity against Schizosaccharomyces pombe after 24 to 48 hrs by serial dilution technique. Format: functional. The method, boiled down:
as §1

The test system of the next experiment is Escherichia coli. The experiment can be described thus: Antimicrobial activity against Escherichia coli after 24 to 48 hrs by serial dilution technique. Type of experiment: functional.
The test system of a further experiment is MCF7. The experiment can be described thus: Cytotoxicity against human MCF7 cells after 5 days by MTT assay. Format: functional, cell-based. The following applies: MCF7, 120 h.
In the next experiment the test system is Staphylococcus aureus. The experiment can be described thus: Antimicrobial activity against methicillin-resistant Staphylococcus aureus after 24 to 48 hrs by serial dilution technique. Type of experiment: functional.
Another experiment deals with Rhodotorula glutinis. The experiment is described as follows: Antimicrobial activity against Rhodotorula glutinis after 24 to 48 hrs by serial dilution technique. Type of experiment: functional. In short, it runs like this: as §1
The nature of experiment [2]: Antimicrobial activity against Nocardia flava after 24 to 48 hrs by serial dilution technique. Type of experiment: functional.
The subject of experiment [3] is Chromobacterium violaceum. The experiment is described as follows: Antimicrobial activity against Chromobacterium violaceum after 24 to 48 hrs by serial dilution technique. Format: functional.
The nature of experiment [4]: Cytotoxicity against human KB-3-1 cells after 5 days by MTT assay. To be noted: KB 3-1, 120 h. Format: functional, cell-based.
The next experiment relates to L929. The experiment is described as follows: Cytotoxicity against mouse L929 cells after 5 days by MTT assay. To be noted: L929, 120 h. Format: functional, cell-based.
The next experiment relates to Candida albicans. The experiment is described as follows: Antimicrobial activity against Candida albicans after 24 to 48 hrs by serial dilution technique. Format: functional. The method, boiled down: as §1

Consider `CSC1=CC(=O)C(N)=C(Cl)C1=O` [HYALADIONE], for which the MIC was 16.5 µg/mL (≈ 81 µM) against Mucor hiemalis; 8.5 µg/mL (≈ 41.7 µM) against Pseudomonas aeruginosa; 33.3 µg/mL (≈ 164 µM) in the experiment on Wickerhamomyces anomalus (Hansenula anomala); 3.3 µg/mL (≈ 16.2 µM) against Micrococcus luteus; more than 33.3 µg/mL in experiment [1]; 33.3 µg/mL (≈ 164 µM) against Escherichia coli. Further, the MIC in the experiment with Staphylococcus aureus is 0.83 µg/mL (≈ 4.08 µM); in the experiment on Rhodotorula glutinis, 1.7 µg/mL (≈ 8.35 µM); in [2] it was 3.3 µg/mL (≈ 16.2 µM); in experiment [3], 2.1 µg/mL (≈ 10.3 µM); against Candida albicans it was more than 33.3 µg/mL. Moreover, the IC50 with HUVEC came to 2.21 µM; in the experiment with MCF7, 1.23 µM; in experiment [4], 3.93 µM; in the experiment on L929 it was 1.47 µM.
With NYSTATIN, the MIC against Mucor hiemalis amounted to 1.67 µg/mL; in the experiment with Wickerhamomyces anomalus, 1.67 µg/mL; in [1] it was 1.67 µg/mL; in the experiment with Rhodotorula glutinis, 0.42 µg/mL; against Candida albicans it was 1.67 µg/mL.
`CN(C)[C@@H]1C(O)=C(C(N)=O)C(=O)[C@@]2(O)C(O)=C3C(=O)c4c(O)cccc4[C@@](C)(O)[C@H]3[C@H](O)[C@@H]12.Cl` [OXYTETRACYCLINE HYDROCHLORIDE]: the MIC in the experiment on Micrococcus luteus was 0.104 µg/mL; in the experiment on Escherichia coli, 0.83 µg/mL; in the experiment on Staphylococcus aureus it was 0.104 µg/mL; in [2], 1.67 µg/mL; in experiment [3] it was 0.21 µg/mL.

The values above are taken from ChEMBL document CHEMBL2040741, “Hyaladione, an S-methyl cyclohexadiene-dione from Hyalangium minutum” (J Nat Prod, 2012).
